Key:
[1] = system: prozyme protein levels in T. brucei cells; experiment: Western blot analysis of prozyme levels in treated T. brucei cells; assay type: cell-based; details: 24 h treatment at 1.5 × EC50
TbAdoMetDC [2] = target: T1, TbAdoMetDC (Trypanosoma brucei brucei, UniProt P50244); experiment: Rapid dilution assay for reversibility of inhibition; assay type: biochemical; details: 30 min with 36 μM inhibitor, then 100-fold dilution; pH 7.2
T1 sequence (P50244 86-370 limits assumed): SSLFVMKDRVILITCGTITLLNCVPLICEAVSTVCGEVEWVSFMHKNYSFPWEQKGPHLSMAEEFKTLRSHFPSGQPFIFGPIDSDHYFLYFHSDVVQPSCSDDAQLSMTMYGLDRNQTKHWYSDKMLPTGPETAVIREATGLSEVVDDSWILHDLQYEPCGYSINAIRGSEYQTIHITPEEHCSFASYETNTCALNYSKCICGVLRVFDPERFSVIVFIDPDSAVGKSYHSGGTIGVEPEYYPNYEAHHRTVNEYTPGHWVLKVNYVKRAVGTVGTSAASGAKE
Summary of the method: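 Recombinant T. brucei AdoMetDC/prozyme was pre-equilibrated with test compound for 30 min. It was then diluted 100-fold, to a non-inhibitory level, into reaction buffer containing 50 μM S-adenosyl-L-methionine (~Km) to start the reaction. Aliquots were quenched every 5 min, and decarboxylated AdoMet was quantified by RapidFire–MS. Progress curves were compared with a vehicle control.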

[3] = target: T2, T. brucei AdoMetDC/prozyme (Trypanosoma brucei brucei, UniProt P50244); experiment: biochemical; details: pH 7.2, read-out: IC90 for TbAdoMetDC
T2 sequence (P50244 86-370 limits assumed): T1 sequence (P50244 86-370 limits assumed)

TbAdoMetDC [4] = target: T1, TbAdoMetDC; experiment: Inhibition modality: substrate titrations, Lineweaver–Burk analysis; assay type: biochemical; details: substrate titrations at four inhibitor concentrations
Summary of the method: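 Recombinant T. brucei AdoMetDC/prozyme heterodimer. Product (decarboxylated AdoMet) formation was measured across varied S-adenosyl-L-methionine concentrations at four test-compound concentrations. Product was quantified by RapidFire–mass spectrometry. Final DMSO in enzyme assays was 2%. Substrate titrations were analysed by double-reciprocal Lineweaver–Burk plot to assign inhibition modality.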

[5] = Metabolic stability in hepatic microsomes; assay type: in vitro ADME, male CD-1 mouse and mixed-gender human
[6] = system: MDCKII-hMDR1 monolayer cells; experiment: MDCKII-hMDR1 monolayer BBB permeability assay ± Pgp inhibitor GF120918; assay type: in vitro ADME
[7] = system: bloodstream form T. brucei Lister 427; experiment: ATP–bioluminescence-based bloodstream form T. brucei cell viability assay; details: Trypanosoma brucei, 48 h, read-out: Tb427 EC50
human AdoMetDC = target: T3, human AdoMetDC (Homo sapiens, UniProt P17707); experiment: RapidFire–MS-based AdoMetDC enzyme activity assay; assay type: biochemical; details: read-out: Hs IC50; pH 7.2; mean, triplicate, 95% CI in parentheses
T3 sequence (P17707 1-334): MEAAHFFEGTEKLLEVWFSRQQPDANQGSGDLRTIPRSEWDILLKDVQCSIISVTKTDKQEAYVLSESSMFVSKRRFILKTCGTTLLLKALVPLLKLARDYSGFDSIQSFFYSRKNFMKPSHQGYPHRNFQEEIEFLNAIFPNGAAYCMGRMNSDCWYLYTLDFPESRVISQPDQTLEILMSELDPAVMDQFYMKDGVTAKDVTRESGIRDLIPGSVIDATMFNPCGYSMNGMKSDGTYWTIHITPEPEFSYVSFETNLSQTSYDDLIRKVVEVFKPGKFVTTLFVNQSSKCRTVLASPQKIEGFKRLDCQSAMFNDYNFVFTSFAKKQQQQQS

[8] = system: T. brucei AdoMetDC/prozyme; experiment: biochemical; details: pH 7.2; human vs T. brucei AdoMetDC

SMILES	prozyme protein level vs vehicle-only control [1]	recovery of enzyme activity after dilution of inhibitor (reversibility) (TbAdoMetDC [2])	IC90 [3] [µM]	modality of inhibition (TbAdoMetDC [4])	metabolic stability [5]	Pgp-mediated efflux substrate [6]	EC50 [7] [µM]	IC50 (human AdoMetDC) [µM]	selectivity ratio (HsIC50/TbIC50) [8]
Cc1cc(Nc2cc(Cl)cc(Cl)c2)nc(N)n1 [Compound 7]	induced prozyme above the vehicle-only control levels	fully recovered	~36	competitive inhibition	poor metabolic stability	not a substrate of Pgp-mediated efflux	5.6		
Cc1cc(Nc2cc(Cl)c(F)c(Cl)c2)nc(N)n1 [Compound 62, N^4-(3,5-Dichloro-4-fluorophenyl)-6-methylpyrimidine-2,4-diamine]							4.8	160	exceeded 100

Reference: paper PMC5965259 (Journal of medicinal chemistry, 2018)
